Assay results from ChEMBL document CHEMBL4261563, “Synthesis and in vitro evaluation of substituted 3-cinnamoyl-4-hydroxy-pyran-2-one (CHP) in pursuit of new potential antituberculosis agents” (Medchemcomm, 2018).
In brackets after ≈: the same amount, converted by molar mass.

Experiments:
[1] = tested on: Mycobacterium tuberculosis; assay: Antitubercular activity against Mycobacterium tuberculosis H37Rv after 2 weeks by broth microdilution method; assay type: functional; conditions: 336 h
In short: (§1)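 Middlebrook 7H9 broth microdilution with 10% ADC, compounds at […] μg ml−1 in duplicate. Each well received mid-log M. tuberculosis H37Rv at ∼1 × 10^5 CFU ml−1, checked by plating 10-fold dilutions on 7H11 agar (37 °C, read at four weeks). Drug-free broth was the negative control. MIC was the lowest concentration (μg ml−1) preventing visible growth after two weeks.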

[2] = tested on: Mycolicibacterium smegmatis; assay: Antimycobacterial activity against Mycobacterium smegmatis after 72 hrs by broth microdilution method; assay type: functional
Staphylococcus aureus = assay: Antibacterial activity against Staphylococcus aureus ATCC 25923 after 24 hrs by broth microdilution method; assay type: functional; conditions: ATCC 25923, 24 h
In short: (§2)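 Strains revived on Mueller Hinton agar, 37 °C for 24 h. MIC by broth microdilution in MH broth, read after 24 h at 37 °C by visual turbidity, highest concentration tested 128 μg ml−1. Levofloxacin as positive control.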

[3] = tested on: Staphylococcus epidermidis; assay: Antibacterial activity against Staphylococcus epidermidis ATCC 12228 after 24 hrs by broth microdilution method; assay type: functional; conditions: ATCC 12228, 24 h; in short: as §2
Micrococcus luteus = assay: Antibacterial activity against Micrococcus luteus ATCC 10240 after 24 hrs by broth microdilution method; assay type: functional; conditions: ATCC 10240, 24 h; in short: as §2
Bacillus subtilis = assay: Antibacterial activity against Bacillus subtilis ATCC 11774 after 24 hrs by broth microdilution method; assay type: functional; conditions: ATCC 11774, 24 h; in short: as §2
Escherichia coli = assay: Antibacterial activity against Escherichia coli ATCC 10536 after 24 hrs by broth microdilution method; assay type: functional; conditions: ATCC 10536, 24 h; in short: as §2
Enterococcus faecalis = assay: Antibacterial activity against Enterococcus faecalis ATCC 51299 after 24 hrs by broth microdilution method; assay type: functional; conditions: ATCC 51299, 24 h; in short: as §2
Pseudomonas aeruginosa = assay: Antibacterial activity against Pseudomonas aeruginosa ATCC 10145 after 24 hrs by broth microdilution method; assay type: functional; conditions: ATCC 10145, 24 h; in short: as §2
Klebsiella pneumoniae = assay: Antibacterial activity against Klebsiella pneumoniae ATCC BAA-2146 after 24 hrs by broth microdilution method; assay type: functional; conditions: ATCC BAA-2146, 24 h; in short: as §2
HEK293 = assay: Cytotoxicity against HEK293 cells by MTT assay; assay type: cell-based, Homo sapiens; conditions: for Activity: human, hek293; for IC50: Homo sapiens, HEK293
In short: (§3)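 HEK-293 (from NCCS, Pune) treated at 1, 20, 40 and 80 μM, then at 100 μM. Percentage growth inhibition measured by MTT assay. IC50 assigned from whether inhibition reached ≥50% at 100 μM, the highest concentration tested.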

[4] = Cytotoxicity against HEK293 cells assessed as growth inhibition at 100 uM by MTT assay relative to control; assay type: cell-based; conditions: human, read-out: GI; in short: as §3
[5] = Cytotoxicity against human MCF7 cells assessed as growth inhibition at 100 uM by MTT assay relative to control; assay type: cell-based; conditions: read-out: GI
In short: (§4)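 HCT-116, MCF-7 and PC-3 cells (from NCI, USA) exposed to double dilutions from 0.0 to 100 μM. Growth inhibition measured by MTT cell viability assay. Results given as mean ± standard deviation of percentage growth inhibition.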

[6] = Cytotoxicity against human PC3 cells assessed as growth inhibition at 100 uM by MTT assay relative to control; assay type: cell-based, PC-3; conditions: read-out: GI; in short: as §4
[7] = Cytotoxicity against human HCT116 cells assessed as growth inhibition at 100 uM by MTT assay relative to control; assay type: cell-based, HCT-116; conditions: read-out: GI; in short: as §4
MCF7 = assay: Cytotoxicity against human MCF7 cells assessed as growth inhibition by MTT assay; assay type: cell-based; conditions: for Activity: human, mcf7; in short: as §4
PC-3 = assay: Cytotoxicity against human PC3 cells assessed as growth inhibition by MTT assay; assay type: cell-based; conditions: for Activity: human, pc-3; in short: as §4
HCT-116 = assay: Cytotoxicity against human HCT116 cells assessed as growth inhibition by MTT assay; assay type: cell-based; conditions: for Activity: human, hct-116; in short: as §4
[8] = tested on: Mycobacterium tuberculosis; assay: Antitubercular activity against Mycobacterium tuberculosis H37Rv; assay type: functional; in short: as §1
[9] = Selectivity ratio of MIC for Mycobacterium smegmatis to MIC for Mycobacterium tuberculosis H37Rv; assay type: functional

Row | Compound | MIC [1] [µg/mL] | MIC ([2]; read-out: MIC) [µg/mL] | IC50 (HEK293) [µM] | also measured
1 | Cc1cc(O)c(C(=O)/C=C/c2ccccc2)c(=O)o1 | 4 (≈ 15.6 µM) | > 128 |  | MIC (Staphylococcus aureus): > 128 µg/mL; MIC [3]: > 128 µg/mL; MIC (Micrococcus luteus): > 128 µg/mL; MIC (Bacillus subtilis): > 128 µg/mL; MIC (Escherichia coli): > 128 µg/mL; MIC (Enterococcus faecalis): > 128 µg/mL; MIC (Pseudomonas aeruginosa): > 128 µg/mL; MIC (Klebsiella pneumoniae): 128 µg/mL (≈ 499 µM); Activity (HEK293): Dose-dependent effect; inhibition at 100 µM [4]: 38 to 44%; inhibition at 100 µM [5]: 38 to 44%; inhibition at 100 µM [6]: 38 to 44%; inhibition at 100 µM [7]: 50%; Activity (MCF7): Dose-dependent effect; Activity (PC-3): Dose-dependent effect; Activity (HCT-116): Dose-dependent effect
2 | COc1ccccc1/C=C/C(=O)c1c(O)cc(C)oc1=O | 32 to 64 (≈ 112 to 224 µM) | > 128 |  | 
3 | COc1cc(/C=C/C(=O)c2c(O)cc(C)oc2=O)ccc1O | 32 (≈ 106 µM) | > 128 | > 100 | 
4 | Cc1ccc(/C=C/C(=O)c2c(O)cc(C)oc2=O)cc1 | 8 (≈ 29.6 µM) | > 128 | > 100 | 
5 | CCOc1ccc(/C=C/C(=O)c2c(O)cc(C)oc2=O)cc1 | 256 (≈ 852 µM) | > 128 |  | 
6 | CC[C@@H](CO)NCCN[C@@H](CC)CO [ETHAMBUTOL] | 2.5 (≈ 12.2 µM) |  |  | 
7 | Cc1cccc(/C=C/C(=O)c2c(O)cc(C)oc2=O)c1 | 32 (≈ 118 µM) | > 128 | 100 | 
8 | Cc1cc(O)c(C(=O)/C=C/c2cccc(C(F)(F)F)c2)c(=O)o1 | 256 (≈ 790 µM) | > 128 | > 100 | 
9 | Cc1cc(O)c(C(=O)/C=C/c2ccc(C(F)(F)F)cc2)c(=O)o1 | 256 (≈ 790 µM) | > 128 | 100 | 
10 | Cc1cc(O)c(C(=O)/C=C/c2cccc(O)c2)c(=O)o1 | 8 to 16 (≈ 29.4 to 58.8 µM) | > 128 | > 100 | 
11 | C[C@H]1COc2c(N3CCN(C)CC3)c(F)cc3c(=O)c(C(=O)O)cn1c23.C[C@H]1COc2c(N3CCN(C)CC3)c(F)cc3c(=O)c(C(=O)O)cn1c23.O [LEVOFLOXACIN] | 2.5 | 2.5 |  | MIC (Staphylococcus aureus): 0.078 to 0.156 µg/mL; MIC [3]: 0.039 to 0.078 µg/mL; MIC (Micrococcus luteus): 0.078 µg/mL; MIC (Bacillus subtilis): 0.39 µg/mL; MIC (Escherichia coli): 0.078 µg/mL; MIC (Enterococcus faecalis): 0.156 µg/mL; MIC (Pseudomonas aeruginosa): 0.312 to 0.625 µg/mL; MIC (Klebsiella pneumoniae): 0.625 to 1.25 µg/mL
12 | Cc1cc(O)c(C(=O)/C=C/c2ccsc2)c(=O)o1 | 32 to 64 (≈ 122 to 244 µM) | > 128 |  | 
13 | CO[C@H]1/C=C/O[C@@]2(C)Oc3c(C)c(O)c4c(O)c(c(/C=N/N5CCN(C)CC5)c(O)c4c3C2=O)NC(=O)/C(C)=C\C=C\[C@H](C)[C@H](O)[C@@H](C)[C@@H](O)[C@@H](C)[C@H](OC(C)=O)[C@@H]1C [RIFAMPIN] | 0.078 (≈ 0.0948 µM) |  |  | MIC [8]: 0.2 µg/mL (≈ 0.243 µM); Selectivity ratio [9]: 500
14 | NNC(=O)c1ccncc1 [ISONIAZID] | 0.312 (≈ 2.28 µM) |  |  | MIC [2]: 25 µg/mL (≈ 182 µM); MIC [8]: 0.02 µg/mL (≈ 0.146 µM); Selectivity ratio [9]: 1000
15 | COc1ccc(OC)c(/C=C/C(=O)c2c(O)cc(C)oc2=O)c1 | 4 to 8 (≈ 12.6 to 25.3 µM) | > 128 | 100 | 
16 | CCOc1cccc(/C=C/C(=O)c2c(O)cc(C)oc2=O)c1 | 4 (≈ 13.3 µM) | > 128 | 80 to 100 | MIC (Staphylococcus aureus): > 128 µg/mL; MIC [3]: > 128 µg/mL; MIC (Micrococcus luteus): > 128 µg/mL; MIC (Bacillus subtilis): > 128 µg/mL; MIC (Escherichia coli): > 128 µg/mL; MIC (Enterococcus faecalis): > 128 µg/mL; MIC (Pseudomonas aeruginosa): > 128 µg/mL; MIC (Klebsiella pneumoniae): 128 µg/mL (≈ 426 µM); Activity (HEK293): Dose-dependent effect; inhibition at 100 µM [4]: 67 to 70%; inhibition at 100 µM [5]: 67 to 70%; inhibition at 100 µM [6]: 67 to 70%; inhibition at 100 µM [7]: 67 to 70%; IC50 (MCF7; Homo sapiens, MCF7): 80 µM; Activity (MCF7): Dose-dependent effect; IC50 (PC-3; Homo sapiens, PC-3): 80 µM; Activity (PC-3): Dose-dependent effect; IC50 (HCT-116; Homo sapiens, HCT-116): 80 µM; Activity (HCT-116): Dose-dependent effect
17 | COc1cc(OC)c(OC)cc1/C=C/C(=O)c1c(O)cc(C)oc1=O | 8 (≈ 23.1 µM) | > 128 | 100 | 
18 | Cc1cc(O)c(C(=O)/C=C/c2ccccc2Cl)c(=O)o1 | 16 (≈ 55 µM) | > 128 | > 100 | 
19 | Cc1cc(O)c(C(=O)/C=C/c2cc(Br)cs2)c(=O)o1 | 4 to 8 (≈ 11.7 to 23.4 µM) | > 128 | 100 | 
20 | Cc1cc(O)c(C(=O)/C=C/c2cccc(Br)c2)c(=O)o1 | 4 to 8 (≈ 11.9 to 23.9 µM) | > 128 | 100 | 
21 | COc1ccc(/C=C/C(=O)c2c(O)cc(C)oc2=O)cc1 | 32 (≈ 112 µM) | > 128 | 100 | 
22 | Cc1cc(O)c(C(=O)/C=C/c2ccccc2C(F)(F)F)c(=O)o1 | 8 (≈ 24.7 µM) | > 128 |  | 
23 | COc1cccc(/C=C/C(=O)c2c(O)cc(C)oc2=O)c1 | 8 to 16 (≈ 27.9 to 55.9 µM) | > 128 |  | 
24 | Cc1cc(O)c(C(=O)/C=C/c2ccc(O)cc2)c(=O)o1 | 64 (≈ 235 µM) | > 128 |  | 
25 | CN[C@@H]1[C@H](O[C@H]2[C@H](O[C@H]3[C@H](O)[C@@H](O)[C@H](N=C(N)N)[C@@H](O)[C@@H]3N=C(N)N)O[C@@H](C)[C@]2(O)C=O)O[C@@H](CO)[C@H](O)[C@H]1O [STREPTOMYCIN] | 1.25 (≈ 2.15 µM) |  |  | 
26 | Cc1cc(O)c(C(=O)/C=C/c2ccc(Br)cc2)c(=O)o1 | 8 to 16 (≈ 23.9 to 47.7 µM) | > 128 | 100 | 
27 | COc1cc(/C=C/C(=O)c2c(O)cc(C)oc2=O)cc(OC)c1OC | 8 (≈ 23.1 µM) | > 128 | 100 | 
28 | Cc1cc(O)c(C(=O)/C=C/c2ccco2)c(=O)o1 | 16 to 32 (≈ 65 to 130 µM) | > 128 |  | 
29 | Cc1cc(O)c(C(=O)/C=C/c2ccccc2O)c(=O)o1 | 8 to 16 (≈ 29.4 to 58.8 µM) | > 128 |  | 
30 | COc1cc(C(F)(F)F)ccc1/C=C/C(=O)c1c(O)cc(C)oc1=O | 256 (≈ 723 µM) | > 128 | 100 | 
